Converted amounts (≈) assume the structure as drawn. The source made the active and inactive calls. The rule behind the calls is not given here.
What was measured:
Staphylococcus aureus [1] = experiment: Antimicrobial activity against wild-type Staphylococcus aureus CB190; assay type: functional
Staphylococcus aureus [2] = experiment: Antimicrobial activity against Staphylococcus aureus CB1880 harboring rpoB R484H mutant gene by agar dilution method; assay type: functional
Method in brief: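 CLSI agar dilution MIC on MHII base medium against stepwise-passage isolates; passage was in MHII broth without polysorbate 80, daily at 37°C.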

Staphylococcus aureus [3] = experiment: Antimicrobial activity against Staphylococcus aureus CB1881 harboring rpoB R484H mutant gene and L520 deficient gyrA gene; assay type: functional
Staphylococcus aureus [4] = experiment: Antimicrobial activity against Staphylococcus aureus CB1883 harboring rpoB R484H mutant gene, L520 deficient gyrA gene, gyrA S84L mutant gene and R236 duplicated par C gene; assay type: functional
Staphylococcus aureus [5] = experiment: Antimicrobial activity against Staphylococcus aureus CB1875 harboring gyrA […], parC R298K mutant genes and LNVIKEE461 inserted parC gene by broth microdilution method; assay type: functional
Method in brief: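 CLSI broth microdilution MIC in MHII broth with 0.002% (vol/vol) polysorbate 80. Isolates came from daily stepwise broth passage at sub-MIC drug (MHII without polysorbate 80, 10^6 CFU/ml inoculum, 20–24 h shaking at 37°C), were purified drug-free, and were sequenced at target loci.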

Staphylococcus aureus [6] = experiment: Antimicrobial activity against Staphylococcus aureus CB1887 harboring rpoB R484H, L520 deficient gyrA, […], R236 duplicated parC and parC H103Y mutant genes selected after ABT-719 exposure for 20 days by agar dilution method; assay type: functional; settings: CB1887, 480 h
Staphylococcus aureus [7] = experiment: Antimicrobial activity against Staphylococcus aureus CB370 harboring rpoB H481Y mutant gene by broth microdilution method; assay type: functional
Method in brief: (§1)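 CLSI broth microdilution MIC in cation-adjusted Mueller-Hinton (MHII) broth supplemented with 0.002% (vol/vol) polysorbate 80, included to limit compound loss to plastic surfaces.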

Staphylococcus aureus [8] = experiment: Antimicrobial activity against Staphylococcus aureus CB814 harboring gyrA […] and parc S80F mutant genes by broth microdilution method; assay type: functional; method in brief: as §1
Staphylococcus aureus [9] = experiment: Antimicrobial activity against Staphylococcus aureus CB1952 harboring rpoB S486L, gyrA […], gyrA E88Q, gyrA G532S, parC S80F, parC E84L mutant genes selected after CBR-2092 exposure for 21 days by agar dilution method; assay type: functional; settings: CB1952, 504 h
Method in brief: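 CLSI agar dilution MIC on MHII base medium against strains from multistep passage (up to 20–21 days) of parents with preexisting rifamycin and/or quinolone resistance.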

[10] = Inhibition of Staphylococcus aureus RpoB H481Y mutant
Method in brief: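 Recombinant S. aureus σA RNA polymerase holoenzyme carrying RpoB H481Y. Single-round transcription of the pGL2B-T7A1-G-less template. The 272-nt G-less RNA product is quantified by gel electrophoresis. IC50 is the concentration that inhibits 50% of product formed without inhibitor.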

Staphylococcus aureus [11] = experiment: Antimicrobial activity against Staphylococcus aureus CB808 harboring quinolone-resistant parC S80F mutant gene by broth microdilution method; assay type: functional; method in brief: as §1
Staphylococcus aureus [12] = experiment: Antimicrobial activity against Staphylococcus aureus CB814 harboring fluoroquinolone-resistant gyrA S84L and parC S80F mutant genes by broth microdilution method; assay type: functional; method in brief: as §1
Staphylococcus aureus [13] = experiment: Antimicrobial activity against Staphylococcus aureus CB370 harboring rifampin-resistant rpoB H481Y mutant gene by broth microdilution method; assay type: functional; method in brief: as §1
Staphylococcus aureus [14] = experiment: Antimicrobial activity against Staphylococcus aureus CB812 harboring rpo B H481Y and gyrA S84L mutant genes by broth microdilution method; assay type: functional; method in brief: as §1
Staphylococcus aureus [15] = experiment: Inhibition of RNA synthesis in Staphylococcus aureus CB190 assessed as decrease in [5,6-3H]uridine incorporation at 0.5 ug/ml; assay type: functional, organism-based
Staphylococcus aureus [16] = experiment: Inhibition of protein synthesis in rifamycin-resistant Staphylococcus aureus CB370 harboring rpoB H481Y mutant gene assessed as decrease in L-[3,4,5-3H]leucine incorporation at 0.5 ug/ml; assay type: functional, organism-based
Method in brief: (§2)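 Time-course radiolabel incorporation in S. aureus cultures with test agent. Precursors: [methyl-3H]thymidine (DNA), [5,6-3H]uridine (RNA), L-[3,4,5-3H]leucine (protein), [2,3-3H]D-alanine (cell wall). At each time point, incorporation with agent is expressed relative to the DMSO-treated control culture as percent incorporation. Time-zero incorporation is set to 100%.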

Staphylococcus aureus [17] = experiment: Inhibition of protein synthesis in quinolone-resistant Staphylococcus aureus CB814 harboring gyrA S84L and parC S80F mutant genes assessed as decrease in L-[3,4,5-3H]leucine incorporation at 0.5 ug/ml; assay type: functional, organism-based; method in brief: as §2
Staphylococcus aureus [18] = experiment: Antimicrobial activity against rifampin-sensitive Staphylococcus aureus CB190 harboring rpoB H481Y mutant gene by broth microdilution method; assay type: functional; method in brief: as §1
Staphylococcus aureus [19] = experiment: Antimicrobial activity against rifampin-sensitive Staphylococcus aureus CB190 harboring rpoB Q468K mutant gene by broth microdilution method; assay type: functional; method in brief: as §1
Staphylococcus aureus [20] = experiment: Antimicrobial activity against rifampin-sensitive Staphylococcus aureus CB190 harboring rpo BH481D mutant gene by broth microdilution method; assay type: functional; method in brief: as §1
Staphylococcus aureus [21] = experiment: Antimicrobial activity against rifampin-sensitive Staphylococcus aureus CB190 harboring rpoB H472 mutant gene by broth microdilution method; assay type: functional; method in brief: as §1
Staphylococcus aureus [22] = experiment: Antimicrobial activity against rifampin-sensitive Staphylococcus aureus CB190 harboring rpoB E473 mutant gene by broth microdilution method; assay type: functional; method in brief: as §1
Staphylococcus aureus [23] = experiment: Antimicrobial activity against rifampin-sensitive Staphylococcus aureus CB190 harboring rpoB H481N mutant gene by broth microdilution method; assay type: functional; method in brief: as §1
Staphylococcus aureus [24] = experiment: Antimicrobial activity against rifampin-sensitive Staphylococcus aureus CB190 harboring rpoB A477V mutant gene by broth microdilution method; assay type: functional; method in brief: as §1
Staphylococcus aureus [25] = experiment: Antimicrobial activity against Staphylococcus aureus CB1523 harboring rpoB H481Y and gyrA A26V mutant genes selected after 0.25 ug/ml drug exposure by broth microdilution method; assay type: functional
Method in brief: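 CLSI broth microdilution in cation-adjusted Mueller-Hinton (MHII) broth supplemented with 0.002% (vol/vol) polysorbate 80 to limit compound loss to plastic. Strains are spontaneous single-step mutants isolated on agar from an rpoB H481Y parent (RN4220 background), purified through drug-free passage with the resistance phenotype re-verified as stable before testing; target loci genotyped by PCR amplification and sequencing.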

Staphylococcus aureus [26] = experiment: Antimicrobial activity against Staphylococcus aureus CB1353 harboring rpoB H481Y, parC S80F, parE V458G and gyrA S84L mutant genes selected after 0.53 ug/ml drug exposure by broth microdilution method; assay type: functional
Staphylococcus aureus [27] = experiment: Antimicrobial activity against Staphylococcus aureus CB815 harboring rpoB H481Y, gyrA S84L and parC S80F mutant genes by broth microdilution method
Staphylococcus aureus [28] = experiment: Antimicrobial activity against Staphylococcus aureus CB1416 harboring rpo BH481Y and gyrA L795S mutant genes selected after 0.1 ug/ml drug exposure by broth microdilution method
Staphylococcus aureus [29] = experiment: Antimicrobial activity against Staphylococcus aureus CB1417 harboring rpoB H481Y and gyrA G532V mutant genes selected after 0.1 ug/ml drug exposure by broth microdilution method
Staphylococcus aureus [30] = experiment: Antimicrobial activity against Staphylococcus aureus CB1419 harboring rpoB H481Y and gyrA G572D mutant genes selected after 0.1 ug/ml drug exposure by broth microdilution method

Compound CO[C@H]1/C=C/O[C@@]2(C)Oc3c(C)c(O)c4c(O)c(c(/C=N/N5CCC(N(C)C6([C@@H]7CCN(c8c(F)cn9c(=O)c(C(=O)O)cc(C%10CC%10)c9c8C)C7)CC6)CC5)c(O)c4c3C2=O)NC(=O)/C(C)=C\C=C\[C@H](C)[C@H](O)[C@@H](C)[C@@H](O)[C@@H](C)[C@H](OC(C)=O)[C@@H]1C has a Time (Staphylococcus aureus [1]) of 38 min, an MIC (Staphylococcus aureus [2]) of 0.032 µg/mL (≈ 0.0265 µM) and a Time (Staphylococcus aureus [3]) of 41 min. The Time (Staphylococcus aureus [4]) was 47 min, the MIC (Staphylococcus aureus [5]) was 0.008 µg/mL (≈ 0.00664 µM) and the MIC (Staphylococcus aureus [6]) was > 8 µg/mL. For the same compound, the MIC (Staphylococcus aureus [7]) was 0.12 µg/mL (≈ 0.0996 µM), the MIC (Staphylococcus aureus [8]) was 0.015 µg/mL (≈ 0.0124 µM) and the MIC (Staphylococcus aureus [9]) was 4 µg/mL (≈ 3.32 µM). For the same compound, the IC50 [10] was > 25 µM, the MIC (Staphylococcus aureus [11]) was 0.015 µg/mL (≈ 0.0124 µM) and the MIC (Staphylococcus aureus [12]) was 0.015 µg/mL (≈ 0.0124 µM). The MIC (Staphylococcus aureus [13]) was 0.12 µg/mL (≈ 0.0996 µM), the MIC (Staphylococcus aureus [14]) was 0.5 µg/mL (≈ 0.415 µM) and the Activity (Staphylococcus aureus [15]) was “Active”. The Activity (Staphylococcus aureus [16]) was “Active”, the Activity (Staphylococcus aureus [17]) was “Active” and the MIC (Staphylococcus aureus [18]) was 0.12 µg/mL (≈ 0.0996 µM). For the same compound, the MIC (Staphylococcus aureus [19]) was 0.5 µg/mL (≈ 0.415 µM), the MIC (Staphylococcus aureus [20]) was 0.25 µg/mL (≈ 0.207 µM) and the MIC (Staphylococcus aureus [21]) was 0.12 µg/mL (≈ 0.0996 µM). The MIC (Staphylococcus aureus [22]) was 0.25 µg/mL (≈ 0.207 µM), the MIC (Staphylococcus aureus [23]) was 0.25 µg/mL (≈ 0.207 µM) and the MIC (Staphylococcus aureus [24]) was 0.12 µg/mL (≈ 0.0996 µM). The MIC (Staphylococcus aureus [25]) was 1 µg/mL (≈ 0.83 µM), the MIC (Staphylococcus aureus [26]) was 16 µg/mL (≈ 13.3 µM) and the MIC (Staphylococcus aureus [27]) was 2 µg/mL (≈ 1.66 µM). It also gave an MIC (Staphylococcus aureus [28]) of 0.5 µg/mL (≈ 0.415 µM), an MIC (Staphylococcus aureus [29]) of 0.5 µg/mL (≈ 0.415 µM) and an MIC (Staphylococcus aureus [30]) of 1 µg/mL (≈ 0.83 µM).

From ChEMBL document CHEMBL1275434, “In vitro evaluation of CBR-2092, a novel rifamycin-quinolone hybrid antibiotic: studies of the mode of action in Staphylococcus aureus” (Antimicrob Agents Chemother, 2008)
